Measurements as given in ChEMBL document CHEMBL1240521, “Design and synthesis of biphenyl derivatives as mushroom tyrosinase inhibitors” (Bioorg Med Chem, 2010).

Biological target: T1, Tyrosinase (Agaricus bisporus, UniProt O42713)
T1 sequence (O42713 whole entry): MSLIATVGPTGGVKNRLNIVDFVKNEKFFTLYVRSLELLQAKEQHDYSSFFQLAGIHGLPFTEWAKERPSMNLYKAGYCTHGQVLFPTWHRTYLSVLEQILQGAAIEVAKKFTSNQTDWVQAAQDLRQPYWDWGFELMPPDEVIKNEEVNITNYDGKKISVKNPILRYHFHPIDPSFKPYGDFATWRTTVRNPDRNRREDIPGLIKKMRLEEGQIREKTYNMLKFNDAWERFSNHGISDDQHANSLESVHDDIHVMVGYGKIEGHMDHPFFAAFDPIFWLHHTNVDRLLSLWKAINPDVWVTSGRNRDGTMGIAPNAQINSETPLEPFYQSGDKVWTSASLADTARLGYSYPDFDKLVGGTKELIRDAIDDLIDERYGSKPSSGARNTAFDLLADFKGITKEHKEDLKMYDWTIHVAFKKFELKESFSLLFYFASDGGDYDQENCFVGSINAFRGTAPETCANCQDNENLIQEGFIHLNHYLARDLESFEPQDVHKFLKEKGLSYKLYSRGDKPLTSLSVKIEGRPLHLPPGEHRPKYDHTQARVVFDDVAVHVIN
Assay: Inhibition of mushroom tyrosinase after 30 mins

SMILES	IC50
COc1cc(-c2ccc(C)c(O)c2)cc(OC)c1OC	> 2000 µM
COc1cc(-c2cc(F)cc(F)c2)cc(OC)c1OC	> 2000 µM
COc1cc(-c2ccc(F)cc2F)cc(OC)c1OC	> 2000 µM
COc1cc(-c2ccc(F)c(F)c2)cc(OC)c1OC	> 2000 µM
COc1cc(-c2cccc(O)c2)cc(OC)c1OC	> 2000 µM
COc1cc(-c2ccccc2C)cc(OC)c1OC	> 2000 µM
COc1cc(-c2ccc(C=O)c(OCc3ccccc3)c2)cc(OC)c1OC	> 2000 µM
COc1cc(-c2ccc(C=O)c(O)c2)cc(OC)c1OC	> 2000 µM
COc1cc(-c2ccc(C(=O)O)c(OCc3ccccc3)c2)cc(OC)c1OC	> 2000 µM
COc1cc(-c2ccc(C(=O)O)c(O)c2)cc(OC)c1OC	> 2000 µM
CCOC(=O)c1ccc(-c2cc(OC)c(OC)c(OC)c2)cc1O	> 2000 µM
COc1cc(-c2ccc(C(=O)NCc3ccccc3)c(OCc3ccccc3)c2)cc(OC)c1OC	> 2000 µM
COc1cccc(-c2cc(OC)c(OC)c(OC)c2)c1F	> 2000 µM
COc1ccc(C(C)=O)cc1-c1cc(OC)c(OC)c(OC)c1	> 2000 µM
COc1ccc(C(C)O)cc1-c1cc(OC)c(OC)c(OC)c1 (configuration not stated)	> 2000 µM
COc1cc(-c2cccc(OCc3ccccc3)c2)cc(OC)c1OC	550 µM
COc1cc(-c2ccc(C(=O)O)cc2)cc(OC)c1OC	> 2000 µM
CCCCNC(=O)c1ccc(-c2cc(OC)c(OC)c(OC)c2)cc1	> 2000 µM
COc1cc(-c2ccc(C(=O)NCc3ccccc3)cc2)cc(OC)c1OC	> 2000 µM
COc1ccc(C(C)O)cc1-c1cc(OC)c(O)c(OC)c1 (configuration not stated)	190 µM

Molecules with a lower IC50, results first:

IC50	SMILES
60 µM	COc1cc(-c2ccc(C=O)c(O)c2)cc(OC)c1O
90 µM	COc1cc(-c2ccc(C)c(O)c2)cc(OC)c1O
80 µM	COc1cc(-c2cc(F)cc(F)c2)cc(OC)c1O
60 µM	COc1cc(-c2ccc(F)cc2F)cc(OC)c1O
70 µM	COc1cc(-c2ccc(F)c(F)c2)cc(OC)c1O
60 µM	COc1cc(-c2cccc(OC)c2F)cc(OC)c1O
80 µM	COc1cc(-c2cccc(O)c2F)cc(OC)c1O
90 µM	COc1cc(-c2cccc(O)c2)cc(OC)c1O
170 µM	COc1cc(-c2ccccc2C)cc(OC)c1O
50 µM	COc1cc(-c2ccc(C(=O)O)cc2)cc(OC)c1O
170 µM	COc1cc(-c2ccc(O)c(OCc3ccccc3)c2)cc(OC)c1OC
20 µM	COc1cc(-c2ccc(C(=O)O)c(O)c2)cc(OC)c1O
50 µM	CCOC(=O)c1ccc(-c2cc(OC)c(O)c(OC)c2)cc1O
30 µM	COc1cc(-c2ccc(C(=O)NCc3ccccc3)c(O)c2)cc(OC)c1O
140 µM	COc1ccc(C(C)=O)cc1-c1cc(OC)c(O)c(OC)c1
70 µM	CCCCNC(=O)c1ccc(-c2cc(OC)c(O)c(OC)c2)cc1
120 µM	COc1cc(-c2ccc(C(=O)NCc3ccccc3)cc2)cc(OC)c1O
140 µM	COc1cc(-c2ccc(O[C@@H]3O[C@H](CO)[C@@H](O)[C@H](O)[C@H]3O)c(O)c2)cc(OC)c1O [FORTUNEANOSIDE E]

Biological target: T1, Tyrosinase
Assay: Competitive inhibition of mushroom tyrosinase after 30 mins by Lineweaver-Burke double reciprocal plot analysis
In short: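 Inhibition type and Ki were determined with respect to L-tyrosine as substrate, using mushroom tyrosinase with dopachrome read-out at 492 nm. Incubation was 30 min at 37 °C in 25 mM PBS, pH 6.8.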

Ki	SMILES
38 µM	COc1cc(-c2ccc(C(=O)O)cc2)cc(OC)c1O
15 µM	COc1cc(-c2ccc(C(=O)O)c(O)c2)cc(OC)c1O
60 µM	COc1cc(-c2ccc(C(=O)NCc3ccccc3)c(O)c2)cc(OC)c1O
31 µM	CCCCNC(=O)c1ccc(-c2cc(OC)c(O)c(OC)c2)cc1
